Activity calls are given as the source filed them.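 Rule for the calls, unless noted: active = current rise at least 3 SD above the untreated control mean in each of two repeat wells; inactive = the rest.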

Assay [1] in a line: thallium flux activation in parental CHO cells, counter-screen for KCNQ1 potentiator project (AID 493006;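 active = duplicate-averaged activation above buffer control mean plus 5 SD of those controls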;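 for activation: fluorescence ratio of max minus min over baseline after K+ and Tl+ depolarization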). As to conditions: parental CHO-K1 cells, FluxOR thallium flux, at 10 µM; active compounds read high. An outline of the steps: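 Material: parental CHO-K1 cells, FluxOR dye-loaded; Also added: Potassium/thallium depolarization pulse; Schedule: overnight 37 °C plating, 90 min dye, 20 min dark compound; Signal: kinetic FluxOR fluorescence, 10 s baseline, 110 s after stimulus.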

The target of assay [2] is Potassium voltage-gated channel subfamily KQT member 1 (Homo sapiens) (UniProt P51787). As to the kind of experiment: KCNQ1 potassium channel potentiators, confirmation, FluxOR thallium flux, CHO cells, duplicates (AID 493007;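 active = potentiation averaged over duplicate wells exceeding buffer-only control mean by more than 3 SD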;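 for outcome: cells depolarized by a potassium plus thallium sulfate stimulus after compound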). The conditions noted are these: KCNQ1 cell line, FluxOR thallium flux fluorescence, at 10 µM; active compounds read high, % of reference activator effect, buffer zero. An outline of the steps: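 System: KCNQ1-expressing CHO cell line; technique: kinetic thallium influx fluorescence with FluxOR dye, 10 s baseline, 110 s post-stimulus; timing: dye 90 min then compound 20 min, both at room temperature; controls: buffer-only wells as 0% and R-L3 activator as 100%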

The target in assay [3] is Potassium voltage-gated channel subfamily KQT member 2 (Rattus norvegicus) (UniProt O88943). Description: rat KCNQ2 channel potentiation, selectivity assay for KCNQ1 potentiator project, KCNQ2-CHO-K1 cells (AID 493009;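 active = mean duplicate potentiation above the buffer control mean plus 5 SD of buffer wells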;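 note: assay conditions were tuned for KCNQ1 rather than KCNQ2 modulators; signal is max minus min fluorescence divided by baseline after thallium stimulus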). As to conditions: FluxOR thallium flux fluorescence, at 10 µM; active compounds read high, scaled: buffer 0, activator control 100.
In assay [4] the target is Potassium voltage-gated channel subfamily KQT member 1 (Homo sapiens) (UniProt P51787). As to the kind of experiment: KCNQ1 channel current potentiators, confirmation, orthogonal assay for KCNQ1 potentiator project, IonWorks patch clamp, KCNQ1-CHO cells (AID 493184). The conditions noted are these: automated patch clamp current, at 10 µM; active compounds read high. An outline of the steps:
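Test system: KCNQ1-expressing CHO cells. Medium: pH 7.4 external bath. Probe or stimulus: voltage step from -90 mV holding to +40 mV, 2,000 ms. Compound: 10 µM final, single point. Detection: automated perforated-patch electrophysiology. Read-out: percent current increase versus pre-compound level. Repeats: two replicates.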

Sequence of Potassium voltage-gated channel subfamily KQT member 1 (Homo sapiens) (P51787 whole entry, looked up): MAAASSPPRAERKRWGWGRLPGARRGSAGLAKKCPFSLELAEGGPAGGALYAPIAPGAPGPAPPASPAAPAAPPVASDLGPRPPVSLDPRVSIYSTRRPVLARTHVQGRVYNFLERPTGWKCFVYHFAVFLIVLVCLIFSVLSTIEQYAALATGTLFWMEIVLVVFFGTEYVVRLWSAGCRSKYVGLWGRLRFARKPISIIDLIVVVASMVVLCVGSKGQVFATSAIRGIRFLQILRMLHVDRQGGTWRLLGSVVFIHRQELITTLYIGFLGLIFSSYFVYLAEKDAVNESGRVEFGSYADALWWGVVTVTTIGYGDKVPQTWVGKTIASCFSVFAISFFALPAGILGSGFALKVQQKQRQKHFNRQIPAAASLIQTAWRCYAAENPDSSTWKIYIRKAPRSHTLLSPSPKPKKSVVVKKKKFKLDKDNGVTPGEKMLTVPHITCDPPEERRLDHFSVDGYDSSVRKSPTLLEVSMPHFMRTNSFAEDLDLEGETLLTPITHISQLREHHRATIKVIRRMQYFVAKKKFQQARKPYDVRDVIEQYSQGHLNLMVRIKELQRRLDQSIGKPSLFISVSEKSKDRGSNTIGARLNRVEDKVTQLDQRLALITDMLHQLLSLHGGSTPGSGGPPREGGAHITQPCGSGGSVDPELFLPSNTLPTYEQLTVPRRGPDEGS
Sequence of Potassium voltage-gated channel subfamily KQT member 2 (Rattus norvegicus) (O88943 whole entry, looked up): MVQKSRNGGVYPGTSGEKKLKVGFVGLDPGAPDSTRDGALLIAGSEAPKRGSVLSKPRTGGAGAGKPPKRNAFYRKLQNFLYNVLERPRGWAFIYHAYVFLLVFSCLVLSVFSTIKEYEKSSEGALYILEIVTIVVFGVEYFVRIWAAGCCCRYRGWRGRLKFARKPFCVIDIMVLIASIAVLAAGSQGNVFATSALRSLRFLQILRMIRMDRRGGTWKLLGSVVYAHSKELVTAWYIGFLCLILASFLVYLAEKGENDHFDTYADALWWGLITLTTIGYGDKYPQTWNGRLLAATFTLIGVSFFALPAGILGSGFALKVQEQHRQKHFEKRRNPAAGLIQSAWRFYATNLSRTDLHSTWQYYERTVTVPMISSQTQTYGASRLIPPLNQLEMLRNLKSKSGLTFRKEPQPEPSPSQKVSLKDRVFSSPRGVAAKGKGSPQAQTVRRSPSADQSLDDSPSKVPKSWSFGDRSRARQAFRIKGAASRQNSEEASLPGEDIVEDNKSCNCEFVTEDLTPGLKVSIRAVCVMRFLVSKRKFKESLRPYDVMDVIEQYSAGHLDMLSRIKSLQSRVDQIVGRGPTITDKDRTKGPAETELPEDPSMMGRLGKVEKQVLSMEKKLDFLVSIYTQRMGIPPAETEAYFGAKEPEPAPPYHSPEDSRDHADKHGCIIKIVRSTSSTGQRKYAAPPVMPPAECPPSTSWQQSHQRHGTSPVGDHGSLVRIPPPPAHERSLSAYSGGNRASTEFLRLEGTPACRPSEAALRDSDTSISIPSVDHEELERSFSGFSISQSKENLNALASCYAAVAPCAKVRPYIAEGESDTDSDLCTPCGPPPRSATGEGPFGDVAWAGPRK

`O=C(NC(=S)Nc1ccc(N2CCOCC2)c(Cl)c1)c1sc2ccccc2c1Cl`: the result in assay [1], in assay [3] and in assay [4] was inactive. For the same molecule, the potentiation in assay [2] is 35.5% (active).

As for `CCOCC(=O)Nc1ccc2c(c1)N(S(=O)(=O)c1cccs1)CCC2`, the outcome in assay [1], in assay [2], in assay [3] and in assay [4] was inactive.

For the molecule `CCCCn1c(N)c(C(=S)NC(=O)CC(C)(C)C)c(=O)n(C)c1=O`, in assay [1], the activation is 140% (active). Further, the potentiation in assay [2] was 37.5% (active); in assay [3], 148% (active). Further, the outcome in assay [4] was inactive.

`O=C(COc1ccccc1)N1CCN(S(=O)(=O)c2cccs2)CC1`: the outcome in assay [1], in assay [2], in assay [3] and in assay [4] was inactive.

For the molecule `CNCc1ccccc1Sc1cccc2ccccc12`, the result in assay [1], in assay [2], in assay [3] and in assay [4] was inactive.

`COc1cc(Br)cc(C=Nc2cccc(C(F)(F)F)c2)c1O`: the result in assay [1], in assay [2], in assay [3] and in assay [4] was inactive.

As to `O=C(COc1ccccc1[N+](=O)[O-])Nc1cccnc1`, in assay [1], the activation is 186% (active). In addition, the potentiation in assay [2] is 41.5% (active); in assay [3], 172% (active). Moreover, the result in assay [4] was inactive.

Regarding `O=C(O)c1ccc2c(c1)C(=O)N(Cc1ccccc1)C2=O`, the result in assay [1], in assay [2], in assay [3] and in assay [4] was inactive.

For the molecule `CC(CCc1ccccc1)NC(=S)NC(=O)c1ccco1` (stereo not given), the activation in assay [1] is 214% (active). In addition, the potentiation was 69.5% (active) in assay [2] and 251% (active) in assay [3]. Further, the outcome in assay [4] was inactive.

As to `S=c1nc(COc2ccccc2)[nH]c2ccccc12`, in assay [1], the activation was 698% (active). Moreover, the potentiation was 212% (active) in assay [2] and 552% (active) in assay [3]. Moreover, the result in assay [4] was inactive.

As to `O=C(NC(=S)Nc1ccc(N2CCCCC2)c(Cl)c1)c1cccs1`, the activation in assay [1] was 138% (active). The values for the potentiation in assay [2] and in assay [3] were 120% (active) and 232% (active), respectively. Moreover, the result in assay [4] was inactive.

In the case of `Cc1cc(C)n(CC(=O)N2CCCC(N3CCN(c4ccccc4C)CC3)C2)n1` (stereo not given), the activation in assay [1] is 174% (active). Besides, the results for the potentiation in assay [2] and in assay [3] were 79% (active) and 206% (active), respectively. The outcome in assay [4] was inactive.

As to `CCOC(=O)c1sc2nc(Cc3ccc(Cl)cc3)[nH]c(=S)c2c1C`, in assay [1], the activation is 302% (active). The figures for the potentiation in assay [2] and in assay [3] were 144% (active) and 362% (active), respectively. In addition, the result in assay [4] was inactive.

As for `COc1ccc(OCC(=O)NC(=S)Nc2ccc(N3CCOCC3)c(Cl)c2)cc1`, the activation in assay [1] was 142% (active). Moreover, the potentiation in assay [2] was 33.5% (active). Moreover, the outcome in assay [3] and in assay [4] was inactive.

For `C/C(=N\NC(=O)C1COc2ccccc2O1)c1ccc(N2CCOCC2)cc1` (stereo not given), the result in assay [1], in assay [2], in assay [3] and in assay [4] was inactive.

As for `CN1CCN(S(=O)(=O)c2cccc(C(=O)Nc3cc(Cl)ccc3N3CCOCC3)c2)CC1`, the result in assay [1], in assay [2], in assay [3] and in assay [4] was inactive.

`Cc1ccc(NC(=O)C(=O)NNC(=O)c2ccccc2C)cc1Cl`: the activation in assay [1] is 304% (active). Moreover, the potentiation was 112% (active) in assay [2] and 400% (active) in assay [3]. The outcome in assay [4] was inactive.

For the molecule `COCCCNc1nc2ccccc2nc1NS(=O)(=O)c1cccs1`, the result in assay [1], in assay [2], in assay [3] and in assay [4] was inactive.

For the molecule `COc1cc(Br)cc(/C=N/c2ncn[nH]2)c1O`, the activation in assay [1] was 140% (active). Moreover, the potentiation in assay [2] is 18.5% (active). Moreover, the result in assay [3] and in assay [4] was inactive.

With `Cc1c(CN(C)C)c2c(n1C)C(=O)c1ccc(Br)cc1-2`, the activation in assay [1] was 146% (active). The potentiation in assay [2] is 53% (active); in assay [3], 159% (active). Moreover, in assay [4], the outcome was inactive.

As to `CC(=O)c1c(N2CCOCC2)[nH]c(-c2ccccc2)nc1=S`, in assay [1], the activation was 202% (active). In addition, the potentiation in assay [2] was 66.5% (active); in assay [3] it was 204% (active). In addition, the result in assay [4] was inactive.

With `CN(C)C(=S)NC(=O)c1cccc(Cl)c1`, the result in assay [1] and in assay [4] was inactive. Further, the potentiation was 19% (active) in assay [2] and 142% (active) in assay [3].

In the case of `Cc1cc(C)c2ccc(C)[n+]([O-])c2c1O`, the outcome in assay [1], in assay [2], in assay [3] and in assay [4] was inactive.

In the case of `CC(C)(C)NC(=O)C(=O)NNC(=O)C12CC3CC(CC(C3)C1)C2`, the activation in assay [1] is 178% (active). Further, the potentiation in assay [2] was 40% (active); in assay [3], 192% (active). For the same molecule, the result in assay [4] was inactive.

Regarding `COc1cccc(C(=O)COc2ccc(NC(=O)c3ccccc3)cc2)c1`, the result in assay [1], in assay [2], in assay [3] and in assay [4] was inactive.

In the case of `O=C(NNc1nc2c(F)cc(F)cc2s1)c1ccccc1`, the outcome in assay [1], in assay [2], in assay [3] and in assay [4] was inactive.

Regarding `COc1ccc(S(=O)(=O)Nc2cccc3ccc(O)cc23)cc1`, the result in assay [1], in assay [2], in assay [3] and in assay [4] was inactive.

As for `CCOC(=O)c1cnc2c(C(=O)OC)cccc2c1NCCN1CCOCC1`, the outcome in assay [1], in assay [2], in assay [3] and in assay [4] was inactive.

Regarding `Cc1sc2nc(C(C)C)nc(SCC(=O)NCc3ccco3)c2c1C`, the activation in assay [1] was 276% (active). Moreover, the potentiation is 85.5% (active) in assay [2] and 280% (active) in assay [3]. Also, the result in assay [4] was inactive.

As to `Cc1c(CCC(=O)N2CCC[C@H]2C(=O)O)c(=O)oc2c(C)c3oc4c(c3cc12)CCCC4`, the result in assay [1], in assay [2], in assay [3] and in assay [4] was inactive.
